Published values of several laboratories.
Compare with care: the assays were run in different laboratories.
PKN1: Serine/threonine-protein kinase N1 (PKN1, Homo sapiens, UniProt Q16512)
CA9: Carbonic anhydrase 9 (CA9, Homo sapiens, UniProt Q16790)
PRSS1: Serine protease 1 (PRSS1, Bos taurus, UniProt P00760)
SIRT5: NAD-dependent protein deacylase sirtuin-5, mitochondrial (SIRT5, Homo sapiens, UniProt Q9NXA8)

SMILES	target	assay	setting	IC50
C[C@@H](N)[C@H]1CC[C@H](C(=O)Nc2ccncc2)CC1	PKN1	enzyme activity, inhibitor		743 nM
CC(C)C(=O)Nc1ccc(C(=O)N2CCC(C(=O)Nc3ccc(S(N)(=O)=O)cc3)CC2)cc1	CA9	enzyme activity, inhibitor		37.2 nM
CC(C)c1nc(CN(C)C(=O)N[C@@H](CCN2CCOCC2)C(=O)N[C@H](CC[C@H](Cc2ccccc2)NC(=O)OCc2cncs2)Cc2ccccc2)cs1	Solute carrier family 22 member 7 (SLC22A7, Homo sapiens, UniProt Q9Y694)	transporter uptake, inhibitor		> 100000 nM
COc1ccc2c(Oc3ccc4c(C(=O)Nc5ccccc5N)cccc4c3)ccnc2c1	Inward rectifier potassium channel 2 (KCNJ2, Homo sapiens, UniProt P63252)	ion current, inhibitor		> 10000 nM
COc1cc(/C=N/n2c(C)nc3ccc(C)cc3c2=O)cc([N+](=O)[O-])c1O	PRSS1	enzyme activity, inhibitor		55700 nM
CC(OC(=O)C1CCCN(C(=O)c2ccc(Cl)cc2)C1)C(=O)Nc1ccc(S(N)(=O)=O)cc1 (stereo not drawn)	CA9	enzyme activity, inhibitor		42.7 nM
O=C(Nc1ccncc1)c1cc2ccccc2o1	Amine oxidase [flavin-containing] B (MAOB, Homo sapiens, UniProt P27338)	enzyme activity, inhibitor, fluorescence		6900 nM
Cc1cnc(-c2ccc(-c3ccc(NC(=O)Nc4c(F)cc(F)cc4F)cc3F)c3c2C(=O)NC3)[nH]1	Tyrosine-protein kinase HCK (HCK, Homo sapiens, UniProt P08631)	enzyme activity, inhibitor		2.5 nM
CCCC[C@H](NC(=O)[C@H](C)c1c(C)[nH]c2ccc(O)cc12)c1ncc(-c2cc3ccccc3nc2OC)[nH]1	Histone deacetylase 9 (HDAC9, Homo sapiens, UniProt Q9UKV0)	enzyme activity, inhibitor		> 45000 nM
COCCOc1ccc2c(c1)ncn2-c1ccc2cccc(N3CCC(N)CC3)c2n1	PKN1	enzyme activity, inhibitor		36 nM
COc1cc(/C=N/n2c(C)nc3ccc(Br)cc3c2=O)ccc1OCc1ccc(Cl)cc1	PRSS1	enzyme activity, inhibitor		47800 nM
O=C(NO)c1ccc(CN(c2cnccn2)c2cnccn2)cc1	SIRT5	enzyme activity, inhibitor		> 10000 nM
CN(C)Cc1ccc(N2CCN(C(=O)c3ccc(Cl)c(S(N)(=O)=O)c3)CC2)nc1	CA9	enzyme activity, inhibitor		5700 nM
Cc1nc2ccc(Cl)cc2c(=O)n1NC(=O)CCl	PRSS1	enzyme activity, inhibitor		97900 nM
CCOCc1nc(O)c(-c2nnc(Cc3ccc(Cl)cn3)o2)c(O)c1-c1c(OC)cccc1OC	Beta-1 adrenergic receptor (ADRB1, Homo sapiens, UniProt P08588)	ligand displacement, radioligand		> 30000 nM
COc1ccc(-c2nsc(NC(=O)[C@@H]3C[C@H]3C)c2C)cc1	Metabotropic glutamate receptor 4 (GRM4, Homo sapiens, UniProt Q14833)	calcium signal, antagonist		> 12500 nM
CC1Cc2c(-c3cn(C)nn3)cccc2N1Cc1ccoc1C(=O)Nc1ccc(S(N)(=O)=O)cc1 (stereo not drawn)	CA9	enzyme activity, inhibitor		11.2 nM
CCS(=O)(=O)c1cccc(-c2cc(C(=O)NC3CCN(C)CC3)c(C)c3[nH]c4ncc(C)cc4c23)c1	PKN1	enzyme activity, inhibitor		86 nM
NS(=O)(=O)c1cc(C(=O)N2CCCCC2C(=O)Nc2cc(Cl)ccc2Cl)ccc1F (stereo not drawn)	CA9	enzyme activity, inhibitor		30.2 nM
CC(C)C[C@H](CC(=O)NO)C(=O)N[C@@H](Cc1ccccc1)C(=O)NCCN1CCOCC1	Matrix metalloproteinase-9 (MMP9, Homo sapiens, UniProt P14780)	enzyme activity, inhibitor, fluorescence		3 nM

SMILES	target	assay	setting	IC50
NS(=O)(=O)c1cc(NC(=O)CCc2nnc(-c3ccc(Cl)cc3)o2)ccc1O	CA9	enzyme activity, inhibitor		30.2 nM
O=C1NC(=O)C(c2cnc3ccccn23)=C1c1cn2c3c(cc(F)cc13)CN(C(=O)N1CCCCC1)CC2	PKN1	enzyme activity, inhibitor		108 nM
O=C(NS(=O)(=O)c1ccc(COc2ccccc2)cc1)c1cccc(-c2cc(Cl)cc(Cl)c2)c1	Induced myeloid leukemia cell differentiation protein Mcl-1 (MCL1, Homo sapiens, UniProt Q07820)	ligand displacement, FP		5100 nM
CC(NC(=O)c1ccccc1/N=C/c1c(O)ccc2ccccc12)c1ccccc1 (stereo not drawn)	SIRT5	enzyme activity, inhibitor, HPLC		> 100000 nM
CC1(COc2ccc3c(c2)ncn3-c2ccc3cccc(N4CCC(N)CC4)c3n2)COC1	PKN1	enzyme activity, inhibitor		22 nM
O=c1c(O)c(-c2ccc(O)c(O)c2)oc2cc(O)cc(O)c12	Sulfotransferase 1A1 (SULT1A1, Homo sapiens, UniProt P50225, R213H)	enzyme activity, inhibitor		232 nM
COc1cc2c(c(OC)c1OC)-c1c(cc3c(c1OC)OCO3)[C@H](OC(=O)c1ccccc1)[C@@](C)(O)[C@@H](C)C2	Cytochrome P450 3A5 (CYP3A5, Homo sapiens, UniProt P20815)	enzyme activity, inhibitor	15 min, pH 7.4	590 nM
NS(=O)(=O)c1ccc(CCNC(=O)Nc2ccc(NC(=O)c3ccc(Cl)cc3)cc2)cc1	CA9	enzyme activity, inhibitor		96 nM
COc1ccc(C2=NN(C3CCCCCC3)C(=O)[C@@H]3CC=CC[C@H]23)cc1-c1ccc(C(=O)NCC(N)=O)cc1 (relative stereo)	3',5'-cyclic-AMP phosphodiesterase 4C (PDE4C, Homo sapiens, UniProt Q08493)	enzyme activity, inhibitor		1000 nM
Cc1nc2ccccc2c(=O)n1NC(=O)CSc1nc2ccccc2c(=O)n1-c1ccccc1	PRSS1	enzyme activity, inhibitor		3730 nM
CCNC(=O)[C@H](CCCNC(=N)CCl)NC(=O)c1ccccc1	Protein-arginine deiminase type-4 (PADI4, Homo sapiens, UniProt Q9UM07)	enzyme activity, inhibitor		4100 nM
CC[C@@H](C(=O)Nc1ccc(C(N)=O)c(F)c1)n1cc(OC)c(-c2cc(Cl)ccc2-n2cc(C(F)(F)F)nn2)cc1=O	Urokinase-type plasminogen activator (PLAU, Homo sapiens, UniProt P00749)	enzyme activity, inhibitor		> 10000 nM
CN1CCN(c2ccc(Nc3ncc4cc(C#N)c(=O)n(C5CCCC5)c4n3)cc2)CC1	Ribosomal protein S6 kinase alpha-6 (RPS6KA6, Homo sapiens, UniProt Q9UK32)	enzyme activity, inhibitor		101 nM
Cc1c[nH]c2nc(Nc3ccc(N4CCN(C)CC4)c(F)c3)nc(-c3cccc(CC#N)c3)c12	PKN1	enzyme activity, inhibitor		187 nM
NS(=O)(=O)c1ccc(NC2=NC(=O)C(CC(=O)Nc3ccc(Br)cc3)S2)cc1 (stereo not drawn)	CA9	enzyme activity, inhibitor		52 nM
Cc1cc(Nc2cc(CN3CCOCC3)c3nc(C)c(Cc4ccc(Cl)cc4F)n3n2)n[nH]1	PKN1	enzyme activity, inhibitor		4070 nM
Cc1nc2ccc(Br)cc2c(=O)n1/N=C/c1ccc(C(=O)O)cc1	PRSS1	enzyme activity, inhibitor		213000 nM
NS(=O)(=O)c1ccc(NC2=NC(=O)/C(=C\c3ccc(C(=O)O)cc3)S2)cc1	CA9	enzyme activity, inhibitor		122 nM
CC(C)c1cc(CNc2nc(Nc3cc(C4CC4)[nH]n3)cc(N3CCN(C)CC3)n2)on1	PKN1	enzyme activity, inhibitor		20 nM
